# Bioassay records as filed in PubChem BioAssay.
# VIM-2 inhibitor = blocks Pseudomonas aeruginosa VIM-2 metallo-beta-lactamase; inhibition, % at 5.6 µM; purified VIM-2, nitrocefin hydrolysis, epi-absorbance fluorescence; hit rate 0.89% among 290,000;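 active = inhibition above the mean of all tested compounds plus 3 SD, cutoff set per screening run, cut at about 7.5% in these data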;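 also: red hydrolysis product quenches plate fluorescence so inhibitors raise well fluorescence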
# M18AAP inhibitor = PfM18AAP enzyme inhibition | recombinant PfM18AAP, H-Glu-NHMec fluorogenic cleavage | inhibition, % at 7.35 µM | hit rate 1.2% among 290,000;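 active = inhibition above the campaign mean inhibition over all tested compounds plus 3 SD, cut at about 28% in these data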
# sPLA2-III inh = Inhibits HGIII-sPLA2 liposome hydrolysis, primary screen; QFRET BODIPY PC-A2 liposome hydrolysis, fluorescence; inhibition, % at 12.2 µM; hit rate 0.56% among 370,000; AID 743126;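 active = inhibition above mean plus 3 SD of compounds lying within the high and low control bounds, cut at about 19% in these data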
# Target sequence (Q9NZ20 whole entry, looked up): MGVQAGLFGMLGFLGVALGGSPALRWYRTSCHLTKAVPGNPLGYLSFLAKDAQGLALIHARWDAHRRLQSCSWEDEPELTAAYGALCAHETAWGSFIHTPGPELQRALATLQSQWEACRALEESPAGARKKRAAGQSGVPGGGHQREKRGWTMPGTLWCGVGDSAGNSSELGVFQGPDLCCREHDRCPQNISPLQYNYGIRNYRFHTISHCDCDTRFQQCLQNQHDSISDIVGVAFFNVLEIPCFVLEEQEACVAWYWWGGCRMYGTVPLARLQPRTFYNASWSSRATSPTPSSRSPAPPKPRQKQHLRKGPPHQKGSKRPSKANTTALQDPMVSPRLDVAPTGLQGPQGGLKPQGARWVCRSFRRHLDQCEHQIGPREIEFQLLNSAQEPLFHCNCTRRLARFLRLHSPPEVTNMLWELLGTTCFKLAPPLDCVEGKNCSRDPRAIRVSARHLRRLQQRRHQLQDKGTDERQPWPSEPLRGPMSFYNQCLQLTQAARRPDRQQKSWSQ
# IMP-1 inhibitor = inhibitors of Pseudomonas aeruginosa IMP-1 metallo-beta-lactamase; AID 1556; inhibition, % at 5.6 µM; purified IMP-1, nitrocefin hydrolysis, epi-absorbance fluorescence; hit rate 0.45% among 290,000;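 active = inhibition above the mean plus 3 SD of all compounds in the same screening run, cut at about 4.5% in these data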
#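 System: purified IMP-1 / Input: IMP-1 dispensed at 0.2 nM / Medium: 50 mM HEPES pH 7.1, 50 µM ZnSO4, 0.05% Brij 35 / Timing: 15 min enzyme–compound preincubation, then 25 min nitrocefin reaction, 25 °C / Technique: plate fluorescence quenching by hydrolysis product, ex 480/em 530 nm / Repeats: singlicate testing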
# sPLA2 confirm = human GIII-sPLA2 inhibition, confirmation. shares compounds with sPLA2-III inh. recombinant hGIII-sPLA2, BODIPY PC-A2 QFRET fluorescence. inhibition, % at 12.2 µM. hit rate 34% among 2,000. AID 743280;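 active = mean inhibition across triplicates above the hit cutoff set in the earlier primary screen, cut at about 19% in these data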
# 535nm interf = counter-screen for HGIII-sPLA2 inhibitors: 535nm fluorescence interference; shares compounds with sPLA2-III inh; BODIPY FL product fluorescence interference, QFRET; inhibition, % at 12.2 µM; hit rate 8.5% among 2,000;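 active = average inhibition above the solvent-only control mean plus 3 SD, cut at about 6% in these data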
# BODIPY interf DR = 535nm optical interference dose response, HGIII-sPLA2 counter-screen; shares compounds with sPLA2-III inh; 240 tested, under 10 active; AID 743455; IC50, µM; BODIPY FL product fluorescence interference, cell-free;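 active = IC50 at or below 10 µM; inactive = IC50 above 10 µM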
# Hits are given with their value; 0 = inactive; - = no result given. Shown are actives, neighbours in structure and some others; about 2.4% of the full set was active somewhere.
SMILES,VIM-2 inhibitor,M18AAP inhibitor,sPLA2-III inh,IMP-1 inhibitor,sPLA2 confirm,535nm interf,others
O=C(Nc1nc(-c2cc(Cl)sc2Cl)cs1)c1ccc(Br)s1,0,0,0,0,-,-,
Clc1ccc(-c2csc(N3CCCCCC3)n2)cc1,0,0,23,0,27,6.7,
O=C(C[C@H]1C(=O)N(Cc2ccccc2)C[C@@H]1c1ccc(Br)cc1)Nc1ccc(Br)cc1,-,-,0,-,-,-,
Clc1ccc(N=NN2CCOCC2)cc1,0,0,19,0,0,0,
Cc1ccc(S(=O)(=O)N2CCN(C(=O)CCc3c[nH]c4ccccc34)CC2)c(C)c1,-,-,0,-,-,-,
CCOCCCNC(=O)C1CCN(C(=O)N(C)C)CC1,0,0,20,0,0,0,
CCCC(=O)NC(c1ccc(OC)cc1)c1ccc2cccnc2c1O (centres undefined),0,0,23.9,0,0,0,
CCc1cc(=O)oc2c3c(cc(OCC(=O)NCc4cccnc4)c12)OC(C)(C)CC3,0,0,0,0,-,-,
CSc1nc(N)c(C#N)c(-c2ccc(Cl)cc2)c1C#N,0,0,22.0,0,24.0,0,
CC(C)(C)c1cc(C(=O)N/N=C/c2ccccc2O)n(-c2ccccc2)n1,0,0,27.6,0,0,0,
O=C(NCc1ccccn1)[C@@H]1CCCN1C(=O)[C@@H]1CCCN1C(=O)c1c(F)cccc1F,-,-,0,-,-,-,
C/C(=N/NS(=O)(=O)c1ccc(C)cc1)c1ccc(NC(=O)C(F)(F)F)cc1,0,0,22,0,0,0,
S=c1nc[nH]c2c1[nH]c1ccc(Cl)cc12,0,0,20.0,0,0,0,
CCCCOc1ccc(-c2c(C#N)c(N)nc(SCC(N)=O)c2C#N)cc1,0,0,46.0,0,0,0,
CSC1=N/C(=C/c2cccnc2)C(=O)N1Cc1ccc(Cl)cc1,0,0,32.5,0,0,0,
CC(C)Nc1nc(Nc2ccc(F)cc2)c2sccc2n1,-,-,0,-,-,-,
COc1ccc(NC(=O)C2Cc3c(-c4cccc(F)c4)ccnc3O2)cc1OC (centres undefined),-,-,0,-,-,-,
O=S1(=O)c2c(NCc3ccco3)cccc2Oc2ccccc2CN1Cc1cn(Cc2ccc(C(F)(F)F)cc2)nn1,-,-,0,-,-,-,
CS(=O)(=O)N[C@@H]1C[C@@H]2O[C@H](CO)CC[C@@H]2O[C@@H]1CCc1ccc(/C=C/c2ccccc2)cc1,-,-,0,-,-,-,
N#CCc1ccnc2ccccc12,-,-,0,-,-,-,
CCOC(=O)c1ccc(-n2cccc2/C=C2\NC(=O)NC2=O)cc1,-,-,0,-,-,-,
CCOc1ccc(Cl)cc1-c1cc(C(=O)Nc2cc(OC)c(OC)c(OC)c2)[nH]n1,-,-,0,-,-,-,
CCCn1c(=S)[nH]c2cc(C(=O)N3CCN(C4CCCCC4)CC3)ccc2c1=O,0,0,20.3,0,0,0,
Cn1c(=O)c2c(ncn2CC(=O)OCC(=O)NC(c2ccccc2)c2ccccc2)n(C)c1=O,0,0,21,0,0,0,
O=C(NCCNc1ccc([N+](=O)[O-])cc1)c1cccc(Br)c1,0,0,23,0,0,0,
SMILES,VIM-2 inhibitor,M18AAP inhibitor,sPLA2-III inh,IMP-1 inhibitor,sPLA2 confirm,535nm interf,others
CC(C)C1Cc2[nH]c(=S)[nH]c(=O)c2C(c2ccc(Cl)cc2)O1 (centres undefined),-,-,19.8,-,0,0,
CCC(=O)N(c1ccccc1)C1CCN(C(=O)C(Cc2ccccc2)NC(C)=O)CC1 (centres undefined),-,-,0,-,-,-,
CCOCCCn1c(=N)c(C(=O)NCCN2CCOCC2)cc2c(=O)n3cccc(C)c3nc21,0,0,0,0,-,-,
CCCC(=O)NC(c1ccccc1)c1ccc2cccnc2c1O (centres undefined),0,0,28.9,0,0,0,
COC(=O)C1CN(CCO)CCS(=O)(=O)N1Cc1cn(Cc2cccc(Cl)c2)nn1 (centres undefined),-,-,0,-,-,-,
c1ccc2cc(Cn3ccc4ccc(-c5ccc6cc[nH]c6c5)cc43)ccc2c1,-,-,23,-,0,10,
C=C(C)c1cccc(C(C)(C)NC(=O)Nc2cc(C)ccc2OC)c1,0,0,0,0,-,-,
CCc1n[nH]c(=S)n1/N=C/c1cc(Br)c(OC)cc1OC,0,0,21.8,0,19.2,0,
O=C1C(=Cc2cccs2)CCc2ccccc21,-,-,0,-,-,-,
Cn1c(=O)c2c(SCC(=O)N3CCCCC3)nc(-c3ccccc3F)nc2n(C)c1=O,0,0,0,0,-,-,
O=C(NCCS(=O)(=O)N1CCC2(CC1)OCCO2)c1ccc(F)cc1,-,-,0,-,-,-,
CCn1c(=S)[nH]c2scc(-c3cccs3)c2c1=O,0,0,0,0,-,-,
CS(=O)(=O)N1CCCC(C(=O)NCc2ccco2)C1 (centres undefined),0,0,20,0,0,0,
COc1ccc2cc(C3(C)NC(=O)N(CC(=O)Nc4c(C)n(C)n(-c5ccccc5)c4=O)C3=O)ccc2c1 (centres undefined),0,0,21.0,0,0,0,
CCC(C)NC(=O)Nc1ccc(Br)cc1Cl (centres undefined),0,0,0,0,-,-,
CCn1cc(C2C3=C(CC(C)(C)CC3=O)N(c3ccc(C)cc3)C3=C2C(=O)CC(C)(C)C3)c(C)n1,-,-,19.7,-,0,0,
CCOC(=O)c1ccc(NC(=S)Nc2cccc(N)n2)cc1,0,0,22.1,0,22.0,0,
CCCCCNC(=O)C(c1cccc2ccccc12)n1c(=O)c(-c2ccco2)nc2ccccc21 (centres undefined),-,-,22.4,-,0,0,
NC(N)=NS(=O)(=O)c1ccc(NC(=S)NC(=O)/C=C/c2ccc(F)cc2)cc1,0,0,22.1,0,0,0,
O=C1NC(c2ccccc2)(C(F)(F)F)SC2=NCCCN12 (centres undefined),0,0,0,0,-,-,
COc1ccccc1NC1=C(NC(C)=O)C(=O)c2ccccc2C1=O,0,0,0,0,-,-,
Cc1cc(=O)oc(C)c1C(=O)Nc1cccc2ccccc12,0,0,0,0,-,-,
CS(=O)(=O)N[C@@H]1C[C@@H]2O[C@H](CO)CC[C@@H]2O[C@@H]1CCc1ccc(-c2ccccc2F)cc1,-,-,0,-,-,-,
CCc1ccccc1NC(=S)NC1CC2CCC(C1)N2Cc1ccco1 (centres undefined),0,0,21,0,0,0,
CC(C)NC(=O)N1Cc2cc(C(=O)NC3CCCCC3)nc(-c3cccc(-c4cccnc4)c3)c2[C@@H]1CCO,-,-,0,-,-,-,
SMILES,VIM-2 inhibitor,M18AAP inhibitor,sPLA2-III inh,IMP-1 inhibitor,sPLA2 confirm,535nm interf,others
CC1CCCCC1NC(=O)CCn1c(=S)[nH]c2ccccc2c1=O (centres undefined),-,-,21,-,20,0,
COc1cc(CNCCN(C)C)c(Br)cc1OCC(=O)NCc1ccccc1,0,0,22.0,0,0,0,
CC1=CC(C)(C)NC(=S)N1c1ccc(Cl)cc1,-,-,20,-,21,0,
O=C(NC1CCCCCC1)c1ccc(Br)o1,0,0,0,0,-,-,
Cc1ccc(-n2c(SCC(=O)NC3CCS(=O)(=O)C3)nc3ccccc3c2=O)c(C)c1 (centres undefined),-,-,0,-,-,-,
CN1/C(=C\C(=O)Nc2ccc(F)cc2)C(C)(C)c2ccccc21,0,0,30.6,0,28.0,0,BODIPY interf DR=0
